Results as given in ChEMBL document CHEMBL1123461, “Studies on 1,2,3-triazoles. 13. (Piperazinylalkoxy) [1]benzopyrano[2,3-d]-1,2,3-triazol-9(1H)-ones with combined H1-antihistamine and mast cell stabilizing properties” (J Med Chem, 1986).
The source made the active and inactive calls. The calls are words filed in the database; no cut-off is given here.

Key:
Rattus norvegicus [1] = species on record: Rattus norvegicus; test: Compound was tested for the inhibition of release of histamine in rat passive peritoneal anaphylaxis; assay type: functional, organism-based
Procedure, shortened: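 Rat passive peritoneal anaphylaxis: antiserum i.p. sensitization for 2 h, then i.p. ovalbumin challenge (0.4 mg/mL in 5 mL Tyrode). Compound given i.p. in saline 30 s before antigen; dose expressed as concentration in 6 mL fluid. Peritoneal fluid taken at 5 min, supernatant TCA-treated, histamine measured spectrofluorimetrically. 5–7 rats/dose; % inhibition vs positive controls; ED50 from log-dose regression.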

Rattus norvegicus [2] = species on record: Rattus norvegicus; test: Compound was tested for the inhibition of release of extravasation in rat passive peritoneal anaphylaxis; assay type: functional, organism-based
Procedure, shortened: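 Rats passively sensitized i.p. with 2 mL 1:5 rat antiserum. Two hours later, i.v. Pontamine Sky Blue, then i.p. challenge with 5 mL Tyrode containing 0.4 mg/mL ovalbumin and heparin. Compound given i.p. in 1 mL saline 30 s before antigen; dose expressed as concentration in 6 mL injected. Peritoneal fluid collected at 5 min; dye read at OD 625 nm. 5–7 rats/dose; ED50 from log-dose regression.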

Histamine H1 receptor [3] = target: T1, Histamine H1 receptor (Cavia porcellus, UniProt P31389); test: H1-antihistamine activity in guinea pig ileum; assay type: functional, tissue-based; details: read-out: pA2 (converted)
Procedure, shortened: (§1)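 Isolated guinea pig ileum under ca. 1 g tension in Tyrode solution, with isotonic recording of histamine contractions. Method A: repeat histamine dose-response curves at increasing antagonist concentrations, then Schild plot of log(DR−1) vs −log molar concentration; pA2 is the abscissa intercept. Method B: 10-min antagonist exposure, then double histamine dose (~50% maximal single dose), three antagonist doses each tested three times.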

Histamine H1 receptor [4] = target: T1, Histamine H1 receptor; test: Compound was tested for H1-antihistamine activity in guinea pig ileum.; assay type: functional, tissue-based; details: read-out: pA2 (converted); procedure, shortened: as §1
[5] = target: Histamine H1 receptor (Cavia porcellus) (UniProt P31389); test: Compound was tested for H1-antihistamine activity in guinea pig ileum; IA = Inactive; assay type: functional, tissue-based; procedure, shortened: as §1
Histamine H1 receptor (Cavia porcellus), sequence (P31389 whole entry): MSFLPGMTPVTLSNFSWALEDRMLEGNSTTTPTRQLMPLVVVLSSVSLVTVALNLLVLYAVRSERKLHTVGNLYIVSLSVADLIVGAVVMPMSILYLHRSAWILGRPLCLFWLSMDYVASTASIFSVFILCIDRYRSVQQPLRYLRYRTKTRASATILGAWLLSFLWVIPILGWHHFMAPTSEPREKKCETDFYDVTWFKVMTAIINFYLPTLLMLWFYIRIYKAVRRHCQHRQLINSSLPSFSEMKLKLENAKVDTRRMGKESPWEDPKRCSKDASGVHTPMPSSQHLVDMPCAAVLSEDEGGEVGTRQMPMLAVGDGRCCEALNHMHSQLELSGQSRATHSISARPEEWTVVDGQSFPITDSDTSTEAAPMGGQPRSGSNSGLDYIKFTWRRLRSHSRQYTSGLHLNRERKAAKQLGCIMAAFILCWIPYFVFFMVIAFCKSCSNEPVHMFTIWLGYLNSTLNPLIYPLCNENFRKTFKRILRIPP

T1 sequence (P31389 whole entry): as above

SMILES	IC50 (Rattus norvegicus [1])	IC50 (Rattus norvegicus [2])	Kb (Histamine H1 receptor [3])	Kb (Histamine H1 receptor [4])	pA2 [5]
CN1CCC(=C2c3ccccc3CC(=O)c3sccc32)CC1 [KETOTIFEN]	> 200000 nM	–	–	–	–
Cc1c(OCCCN2CCN(Cc3ccc(Cl)cc3)CC2)ccc2c(O)c3nnnc-3oc12	840 nM	55 µM	1.58 nM	–	–
Cc1c(OCCCN(C)CCN(C)Cc2ccc(Cl)cc2)ccc2c(O)c3nnnc-3oc12	–	–	–	79.4 nM	–
COc1ccc(CN2CCN(CCCOc3ccc4c(O)c5nnnc-5oc4c3C)CC2)cc1	–	–	–	63.1 nM	–
Cc1c(OCCCN2CCN(Cc3cccc(Cl)c3)CC2)ccc2c(O)c3nnnc-3oc12	1000 nM	> 20 µM	3.98 nM	–	–
Cc1c(OCCCN2CCN(Cc3ccccn3)CC2)ccc2c(O)c3nnnc-3oc12	100 nM	> 20 µM	15.8 nM	–	–
COc1ccc(CN(CCN(C)C)c2ccccn2)cc1 [PYRILAMINE]	> 200000 nM	–	–	–	–
Cc1ccc(CN2CCN(CCCOc3ccc4c(O)c5nnnc-5oc4c3C)CC2)cc1	890 nM	> 20 µM	–	15.8 nM	–
Oc1c2nnnc-2oc2cc(OCCCN3CCN(Cc4ccc(Cl)cc4)CC3)ccc12	5400 nM	31 µM	0.794 nM	–	–
Cc1c(OCCCN2CCN(Cc3ccccc3Cl)CC2)ccc2c(O)c3nnnc-3oc12	2300 nM	10 µM	3.98 nM	–	–
O=C(O)c1cc(=O)c2c(OCC(O)COc3cccc4oc(C(=O)O)cc(=O)c34)cccc2o1	–	–	–	–	inactive
